SMILES strings stand for the structures.

The assay has as its target T1, C-C chemokine receptor type 3 (Homo sapiens, UniProt P51677).
T1 sequence (P51677 whole entry): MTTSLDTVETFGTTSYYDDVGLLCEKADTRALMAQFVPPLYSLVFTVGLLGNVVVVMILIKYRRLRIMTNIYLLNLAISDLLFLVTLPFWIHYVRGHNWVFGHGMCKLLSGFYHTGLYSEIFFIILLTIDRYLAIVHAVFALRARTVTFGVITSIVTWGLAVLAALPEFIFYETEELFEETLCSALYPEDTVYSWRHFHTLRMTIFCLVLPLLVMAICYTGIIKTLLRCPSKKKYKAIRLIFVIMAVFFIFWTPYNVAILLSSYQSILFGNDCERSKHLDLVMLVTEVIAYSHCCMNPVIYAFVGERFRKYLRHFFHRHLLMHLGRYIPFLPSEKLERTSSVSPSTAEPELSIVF
Nature of the assay: Binding affinity measured for human C-C chemokine receptor type 3 expressed on human K562 cell membrane. The format is cell membranes. The method in brief: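 Membranes from K562 cells transfected with human CCR3 (disrupted by nitrogen decompression, spun 40,000g, 4 °C, 1 h), 0.5–5 µg protein/well. SPA with WGA-coated PVT beads and 125I-rh eotaxin-1. Compounds added as DMSO dilutions, incubated 2 h. Buffer: 25 mM HEPES, 25 mM MgCl2, 1 mM CaCl2, 0.1% BSA. Unlabelled rh eotaxin defined nonspecific binding. Ki obtained by iterative mass-action fitting.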
The compound `FC(F)(F)Oc1ccccc1/C=C1\CCN2Cc3ccccc3N=C12` showed an inhibitory constant (Ki) of 3.2 µM. On to `Cc1sc2nc3n(c(=N)c2c1C)CC/C3=C\c1ccccc1Br`, for which affinity was put at a Ki of 0.26 µM. On to `Clc1ccc(/C=C2\CCN3Cc4ccccc4N=C23)c(Cl)c1`, for which the Ki came to 1.7 µM. The value for `N=c1c2ccccc2nc2n1CC/C2=C\c1ccccc1Br` was 0.028 µM; that for `CC(C)(C)c1csc2nc3n(c(=N)c12)CC/C3=C\c1ccccc1Br` was 1.2 µM; that for `FC(F)(F)c1ccccc1/C=C1\CCN2Cc3ccccc3N=C12` was 1.6 µM.

The compound `CCc1ccccc1/C=C1\CCn2c1nc1ccccc1c2=N` had a Ki of 0.36 µM.

As for `N=c1c2c(C3CC3)csc2nc2n1CC/C2=C\c1ccccc1Br`, the affinity corresponds to a Ki of 0.29 µM. `N=c1c2nc[nH]c2nc2n1CC/C2=C\c1ccccc1Br` showed a Ki of 0.83 µM. Take `Fc1ccc(C2C/C(=C\c3ccccc3Br)C3=Nc4ccccc4CN32)cc1` (stereo unspecified): the Ki was found to be 7.9 µM.

For `CCC1C/C(=C\c2ccccc2Cl)C2=Nc3ccccc3CN21` (stereo unspecified), the affinity corresponds to a Ki of 0.14 µM.

In turn, `C/N=c1/c2ccccc2nc2n1CC/C2=C\c1ccccc1Br` displayed a Ki of 0.31 µM. In the case of `N=c1c2c3c(sc2nc2n1CC/C2=C\c1ccccc1Br)CCCC3`, the Ki stood at 0.35 µM. Compound `Fc1ccccc1/C=C1\CCN2Cc3ccccc3N=C12` came in with a Ki of 1.4 µM. The value for `CCc1ccccc1/C=C1\CCN2Cc3ccccc3N=C12` was 1.4 µM; that for `Clc1cccc(Cl)c1/C=C1\CCN2Cc3ccccc3N=C12` was 1.8 µM. `CN(C)c1ccc(/C=C2\CCN3Cc4ccccc4N=C23)c(Cl)c1` yielded a Ki of 1.4 µM. The value for `Clc1ccc(/C=C2\CCN3Cc4ccccc4N=C23)cc1Cl` was 0.72 µM; that for `N=c1c2ccsc2nc2n1CC/C2=C\c1ccccc1Br` was 0.028 µM; that for `CCCCC1C/C(=C\c2ccccc2Br)C2=Nc3ccccc3CN21` (stereo unspecified) was 0.25 µM.

As for `Brc1ccccc1/C=C1\CCN2Cc3ccccc3N=C12`, the Ki was 0.09 µM. The figure for `Cc1oc2nc3n(c(=N)c2c1C)CC/C3=C\c1ccccc1Br` is 0.27 µM; for `N=c1c2ccccc2nc2n1CC/C2=C\c1ccccc1I` it is 0.076 µM. The figure for `N#C/N=c1/c2ccccc2nc2n1CC/C2=C\c1ccccc1Br` is 6.1 µM; for `Fc1ccc(/C=C2\CCN3Cc4ccccc4N=C23)c(Cl)c1` it is 0.93 µM. With `Clc1ccccc1/C=C1\CCN2Cc3ccccc3N=C12`, the affinity corresponds to a Ki of 0.11 µM. As for `N=c1c2cccnc2nc2n1CC/C2=C\c1ccccc1Br`, the inhibitory constant (Ki) came out at 0.82 µM. The compound `COc1ccc(/C=C2\CCn3c2nc2ccccc2c3=N)cc1` showed a Ki of 3.9 µM. For the compound `CCOc1ccccc1/C=C1\CCN2Cc3ccccc3N=C12`, the affinity corresponds to a Ki of 4.5 µM. The figure for `N=c1c2ccccc2nc2n1CC/C2=C\c1ccccc1Cl` is 0.035 µM; for `C(=C1/CCN2Cc3ccccc3N=C12)/c1ccccc1-c1ccccc1` it is 2.9 µM.

Values taken from ChEMBL document CHEMBL1144285, “Pyrrolidinohydroquinazolines--a novel class of CCR3 modulators” (Bioorg Med Chem Lett, 2005).
